# Experimental data reported in PMC8415080 (Pharmacology Research & Perspectives, 2021).
# How the values were obtained:
# [1] = system: H460 cells; experiment: Mitochondria respiration profiling; assay type: cell-based, human
# How it was run: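 On the XF96, basal OCR was followed by injection of test compound doses (10X), then oligomycin (1 µg/ml), FCCP, and rotenone plus antimycin A (1 µM each). Cycles were 4 min mix, 3 min measure; control injections were medium. OCR expressed as fold of vehicle.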
# [2] = system: H460 cells; experiment: Proliferation assay; assay type: cell-based, human
# [3] = system: H460 cells; experiment: Total and mitochondrial ATP content; assay type: cell-based, human
# How it was run: (§1)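 Cells (8000/well) were incubated 18 h at 37℃ (5% CO2). Test compound was added at half‐log doses, final 10 nM–10 µM, to paired plates for 1 h, with or without 100 µM iodoacetate. ATP was read by CellTiter‐Glo luminescence: mitochondrial ATP with iodoacetate, global ATP without. Mean ± SD.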
# [4] = system: patients; settings: no reference given; cited from earlier work
# [5] = system: H460 cells; experiment: Apoptosis assay; assay type: cell-based, human
# [6] = system: ferret; experiment: Ferret model of emesis; assay type: in vivo; settings: increasing doses; for induction of emesis (retches and vomits): 2 h test
# [7] = molecular target: OAT1 (Homo sapiens, UniProt Q4U2R8); experiment: In vitro transporter inhibition; assay type: in vitro ADME
# Chain of OAT1 (Q4U2R8 whole entry, species assumed): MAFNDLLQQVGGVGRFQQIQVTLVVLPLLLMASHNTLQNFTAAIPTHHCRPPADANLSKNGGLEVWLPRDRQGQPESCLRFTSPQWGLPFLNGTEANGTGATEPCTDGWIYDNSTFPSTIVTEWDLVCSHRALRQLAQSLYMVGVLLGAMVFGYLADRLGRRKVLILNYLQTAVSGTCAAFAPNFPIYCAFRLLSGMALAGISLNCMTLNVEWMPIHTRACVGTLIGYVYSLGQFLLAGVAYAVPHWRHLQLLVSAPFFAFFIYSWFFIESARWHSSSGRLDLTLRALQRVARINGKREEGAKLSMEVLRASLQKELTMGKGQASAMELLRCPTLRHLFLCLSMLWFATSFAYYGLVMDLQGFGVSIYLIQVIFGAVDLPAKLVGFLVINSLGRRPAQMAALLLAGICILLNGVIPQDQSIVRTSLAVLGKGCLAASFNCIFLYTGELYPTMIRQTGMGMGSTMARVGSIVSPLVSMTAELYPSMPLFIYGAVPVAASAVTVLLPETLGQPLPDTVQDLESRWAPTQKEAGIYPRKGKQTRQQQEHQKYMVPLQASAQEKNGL
# [8] = system: glycolytic‐Eµ‐Myc lymphoma; experiment: B‐cell lymphoma in vivo study, glycolytic‐Eµ‐Myc; set-up: species or system C57BL/6 mice; settings: 30 mg/kg p.o. QD, glycolytic‐Eµ‐Myc‐bearing mice
# How it was run: (§2)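 Syngeneic female C57BL/6J Ola Hsd mice, 6 weeks old, received 1 × 10^5 viable Eμ‐Myc cells in PBS by tail vein. Oral dosing began 6 days later, when inguinal nodes became palpable: 30 mg/kg daily at 10 ml/kg in PEG200/Solutol HS15/water (30%/5%/65%), or vehicle alone; n = 10/group. Weight and node palpation every 2–3 days. Mice sacrificed at illness signs; node tumors and spleens weighed. Kaplan–Meier survival, log‐rank test.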
# [9] = system: H460‐LKB1 cells; experiment: mTOR/AMPK pathway signaling; assay type: cell-based, human; settings: H460‐LKB1, within minutes after exposure
# [10] = molecular target: P‐gp (Homo sapiens, UniProt P08183); experiment: In vitro transporter inhibition; assay type: in vitro ADME; settings: expressed in MDCKII
# Chain of P‐gp (P08183 whole entry): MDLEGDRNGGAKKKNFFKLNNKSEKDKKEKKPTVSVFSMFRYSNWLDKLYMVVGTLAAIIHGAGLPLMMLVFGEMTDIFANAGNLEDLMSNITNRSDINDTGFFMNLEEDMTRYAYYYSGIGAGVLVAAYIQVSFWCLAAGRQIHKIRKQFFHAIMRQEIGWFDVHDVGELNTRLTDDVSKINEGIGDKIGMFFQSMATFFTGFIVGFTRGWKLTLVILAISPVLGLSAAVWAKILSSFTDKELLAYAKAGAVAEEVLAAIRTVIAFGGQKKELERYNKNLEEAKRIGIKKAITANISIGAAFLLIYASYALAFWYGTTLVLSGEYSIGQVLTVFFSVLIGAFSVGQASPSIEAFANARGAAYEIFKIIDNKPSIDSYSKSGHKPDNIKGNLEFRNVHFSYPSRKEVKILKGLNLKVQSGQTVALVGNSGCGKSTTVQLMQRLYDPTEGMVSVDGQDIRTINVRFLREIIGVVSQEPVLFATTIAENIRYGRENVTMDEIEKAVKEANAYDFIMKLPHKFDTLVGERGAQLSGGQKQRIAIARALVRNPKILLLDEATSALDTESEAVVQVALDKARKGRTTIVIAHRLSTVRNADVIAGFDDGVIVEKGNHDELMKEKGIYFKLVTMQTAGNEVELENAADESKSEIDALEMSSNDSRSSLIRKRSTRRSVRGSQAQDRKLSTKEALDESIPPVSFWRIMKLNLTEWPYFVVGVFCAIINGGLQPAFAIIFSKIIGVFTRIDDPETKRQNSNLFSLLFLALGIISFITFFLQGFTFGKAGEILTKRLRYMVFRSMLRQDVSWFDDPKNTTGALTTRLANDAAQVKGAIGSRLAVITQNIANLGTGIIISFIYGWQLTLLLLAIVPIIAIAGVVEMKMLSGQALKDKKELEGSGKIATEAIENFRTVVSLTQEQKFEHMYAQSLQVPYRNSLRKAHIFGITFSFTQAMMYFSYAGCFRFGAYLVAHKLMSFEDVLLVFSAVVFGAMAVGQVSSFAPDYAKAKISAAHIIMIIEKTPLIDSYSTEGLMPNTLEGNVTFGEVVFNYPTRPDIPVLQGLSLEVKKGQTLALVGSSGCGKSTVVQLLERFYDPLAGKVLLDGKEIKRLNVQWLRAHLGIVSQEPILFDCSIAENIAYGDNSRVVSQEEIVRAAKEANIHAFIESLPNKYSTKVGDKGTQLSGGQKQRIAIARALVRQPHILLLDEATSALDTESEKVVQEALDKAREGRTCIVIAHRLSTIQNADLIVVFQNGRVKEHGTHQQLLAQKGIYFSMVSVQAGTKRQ
# [11] = system: H460‐LKB1 cells; experiment: Total and mitochondrial ATP content; assay type: cell-based, human; settings: H460‐LKB1, whatever the dose
# How it was run: as §1
# [12] = molecular target: CCK1R (Homo sapiens, UniProt P32238); experiment: Cerep in vitro safety screen, competition with reference ligand binding; settings: 10 µM
# Chain of CCK1R (P32238 whole entry, species assumed): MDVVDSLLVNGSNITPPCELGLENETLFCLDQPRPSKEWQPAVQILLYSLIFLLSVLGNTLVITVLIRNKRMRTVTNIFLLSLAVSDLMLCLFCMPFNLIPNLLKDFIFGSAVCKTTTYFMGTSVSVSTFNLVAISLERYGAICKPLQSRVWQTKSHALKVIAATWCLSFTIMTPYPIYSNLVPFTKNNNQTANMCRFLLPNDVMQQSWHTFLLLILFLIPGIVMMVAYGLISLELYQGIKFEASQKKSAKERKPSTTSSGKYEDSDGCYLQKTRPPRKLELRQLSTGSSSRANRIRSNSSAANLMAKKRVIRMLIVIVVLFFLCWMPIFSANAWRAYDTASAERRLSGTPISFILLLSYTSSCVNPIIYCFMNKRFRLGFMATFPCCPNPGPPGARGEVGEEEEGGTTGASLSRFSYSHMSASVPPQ
# How it was run: (§3)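 Cerep in vitro safety screen: test compound at 10 µM assessed for competition with reference ligand binding across a panel of 300 receptors.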
# [13] = system: H460‐LKB1 cells; experiment: Apoptosis assay; assay type: cell-based, human; settings: H460‐LKB1, even at 10 µM
# [14] = system: H460‐luc2 orthotopic tumors; experiment: Orthotopic H460 lung tumor model; assay type: in vivo, Balb/CJ‐Nude mice; settings: 30 mg/kg p.o. QD from D7
# How it was run: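 Male Balb/c Nude mice, 7 weeks old, were anaesthetised i.p. with Rompun (20 mg/kg) plus Imalgene (100 mg/kg). They were inoculated intrabronchially via an oral catheter with 25 µl of H460‐Luc2 cells at 20 million/ml in PBS. Mice were allocated by bioluminescence at D7 and dosed orally at 30 mg/kg daily for 15 days (3 mg/ml in PEG200/Solutol HS15/water 30%/5%/65%, 10 ml/kg) or vehicle; n = 9/group. Imaging at D7/D14/D21 used 12 min post i.p. D‐luciferin (2 mg). Tumors were measured at termination; t‐test.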
# [15] = molecular target: OATP1B1 (Homo sapiens, UniProt Q9Y6L6); experiment: In vitro transporter inhibition; assay type: in vitro ADME
# [16] = molecular target: Complex I purified from bovine heart (Bos taurus, UniProt P03887+P17694+P42026); experiment: MitoTox Complex I OxPhos Activity Assay; assay type: biochemical
# Chain of Complex I purified from bovine heart (P17694 34-463): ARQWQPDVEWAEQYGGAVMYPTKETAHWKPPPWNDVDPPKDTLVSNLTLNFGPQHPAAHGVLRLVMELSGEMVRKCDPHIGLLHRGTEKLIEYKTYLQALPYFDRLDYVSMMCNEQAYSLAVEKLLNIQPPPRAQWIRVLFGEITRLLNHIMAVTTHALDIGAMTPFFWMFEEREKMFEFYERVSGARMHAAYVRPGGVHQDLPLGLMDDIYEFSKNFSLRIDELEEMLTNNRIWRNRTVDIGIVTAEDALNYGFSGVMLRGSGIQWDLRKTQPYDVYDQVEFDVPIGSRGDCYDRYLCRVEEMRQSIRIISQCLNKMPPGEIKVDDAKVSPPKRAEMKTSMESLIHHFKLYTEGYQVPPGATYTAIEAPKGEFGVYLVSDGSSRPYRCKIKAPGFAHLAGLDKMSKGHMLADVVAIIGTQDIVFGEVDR
# Chain of Complex I purified from bovine heart (P42026 38-216): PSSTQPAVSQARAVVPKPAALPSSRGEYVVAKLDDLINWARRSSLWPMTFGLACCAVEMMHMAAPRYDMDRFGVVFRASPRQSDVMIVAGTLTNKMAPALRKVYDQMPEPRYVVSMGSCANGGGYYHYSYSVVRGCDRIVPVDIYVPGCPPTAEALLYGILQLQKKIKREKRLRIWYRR
# Chain of Complex I purified from bovine heart (P03887 whole entry): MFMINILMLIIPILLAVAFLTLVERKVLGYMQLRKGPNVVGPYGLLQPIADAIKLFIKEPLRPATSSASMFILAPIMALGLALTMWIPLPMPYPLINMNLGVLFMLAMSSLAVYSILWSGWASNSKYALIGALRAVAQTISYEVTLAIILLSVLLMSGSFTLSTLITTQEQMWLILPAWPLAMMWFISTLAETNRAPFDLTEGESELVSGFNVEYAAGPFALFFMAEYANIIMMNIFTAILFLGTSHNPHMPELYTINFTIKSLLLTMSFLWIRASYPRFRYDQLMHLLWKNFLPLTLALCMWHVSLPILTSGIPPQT
# How it was run: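 MitoTox Complex I kit: Complex I purified from bovine heart and immunocaptured on the plate by specific antibodies. Activity followed as the decrease in absorbance at 340 nm from NADH oxidation.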
# [17] = system: U87 cells; experiment: Mitochondrial ATP content; assay type: cell-based; settings: Homo sapiens, U-87 MG, 1 h, read-out: IC50 mitochondrial ATP production
# How it was run: as §1
# [18] = molecular target: BCRP (Homo sapiens, UniProt Q9UNQ0); experiment: In vitro transporter inhibition; assay type: in vitro ADME
# [19] = system: 198 kinases; experiment: DiscoverX KiNativ in situ kinase selectivity panel on live Jurkat cells; assay type: cell-based; settings: 10 µM
# [20] = system: LL/2 cells; experiment: Apoptosis assay; assay type: cell-based, mouse; settings: LL/2, even at 10 µM
# [21] = Plasma pharmacokinetics after intravenous and oral administration; assay type: in vivo, C57BL/6J mice
# How it was run: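 Plasma pharmacokinetics in C57BL/6J mice: intravenous test compound at 3 mg/kg, and escalating oral doses of 10, 30 and 75 mg/kg.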
# [22] = system: mouse acute myeloid leukemia; settings: ref Luna Yolba, in revision; cited from earlier work
# [23] = system: Hep3B cells; experiment: Mitochondrial ATP content; assay type: cell-based; settings: Homo sapiens, 1 h, read-out: IC50 mitochondrial ATP production
# How it was run: as §1
# [24] = molecular target: CCK2R (Homo sapiens, UniProt P32239); experiment: Cerep in vitro safety screen, competition with reference ligand binding; settings: 10 µM
# Chain of CCK2R (P32239 whole entry, species assumed): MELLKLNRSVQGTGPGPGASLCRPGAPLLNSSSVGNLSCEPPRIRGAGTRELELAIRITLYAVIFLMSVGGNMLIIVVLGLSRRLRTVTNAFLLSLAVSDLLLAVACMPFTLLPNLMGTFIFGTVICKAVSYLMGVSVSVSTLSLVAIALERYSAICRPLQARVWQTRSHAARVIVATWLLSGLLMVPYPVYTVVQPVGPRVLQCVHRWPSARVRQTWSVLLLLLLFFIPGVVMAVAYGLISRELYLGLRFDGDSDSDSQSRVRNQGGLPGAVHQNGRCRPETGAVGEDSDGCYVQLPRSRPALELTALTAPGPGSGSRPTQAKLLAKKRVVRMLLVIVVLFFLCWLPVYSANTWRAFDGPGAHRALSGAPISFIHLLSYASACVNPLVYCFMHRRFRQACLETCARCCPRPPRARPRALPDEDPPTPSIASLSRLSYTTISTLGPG
# How it was run: as §3
# [25] = system: KARPAS 422 cells; experiment: Glucose and lactate levels; assay type: cell-based, human
# [26] = system: MDA‐MB231 cells; experiment: Mitochondrial ATP content; assay type: cell-based; settings: Homo sapiens, MDA-MB-231, 1 h, read-out: IC50 mitochondrial ATP production
# How it was run: as §1
# [27] = system: LL/2 cells; experiment: Proliferation assay; assay type: cell-based; settings: Mus musculus, LL/2, read-out: apparent IC50 proliferation
# [28] = system: mitochondria isolated from liver of OF1; assay type: biochemical; settings: 7.5 µM
# How it was run: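 Polarographic measurement of oxidation and phosphorylation rates in mitochondria isolated from liver of female OF1 mice, over a range of test compound doses.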
# [29] = Tissue distribution after single oral administration; assay type: in vivo, C57BL/6J mice; settings: male, C57BL/6J, mouse, 30 mg/kg
# [30] = system: H460 WT cells; experiment: mTOR/AMPK pathway signaling; assay type: cell-based, human; settings: WT H460, over 60 min
# [31] = system: KARPAS 422 cells; experiment: Proliferation assay; assay type: cell-based; settings: Homo sapiens, KARPAS-422, read-out: IC50 proliferation
# [32] = molecular target: OCT1 (Homo sapiens, UniProt O15245); experiment: In vitro transporter inhibition; assay type: in vitro ADME
# Chain of OCT1 (O15245 whole entry): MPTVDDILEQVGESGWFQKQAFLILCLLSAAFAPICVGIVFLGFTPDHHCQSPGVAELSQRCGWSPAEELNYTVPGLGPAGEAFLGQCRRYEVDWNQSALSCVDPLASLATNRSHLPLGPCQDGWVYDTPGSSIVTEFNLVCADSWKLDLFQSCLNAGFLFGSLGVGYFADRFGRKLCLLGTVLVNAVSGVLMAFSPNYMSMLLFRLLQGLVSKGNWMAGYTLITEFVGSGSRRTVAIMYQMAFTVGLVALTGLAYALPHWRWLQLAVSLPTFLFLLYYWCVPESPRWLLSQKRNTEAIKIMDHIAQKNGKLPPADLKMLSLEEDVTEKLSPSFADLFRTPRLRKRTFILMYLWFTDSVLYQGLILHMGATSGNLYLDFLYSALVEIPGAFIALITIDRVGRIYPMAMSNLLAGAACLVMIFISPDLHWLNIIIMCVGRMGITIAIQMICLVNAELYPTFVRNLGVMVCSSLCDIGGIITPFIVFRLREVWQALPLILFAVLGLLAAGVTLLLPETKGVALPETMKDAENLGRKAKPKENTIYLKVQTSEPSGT
# [33] = molecular target: OATP1B3 (Homo sapiens, UniProt Q9NPD5); experiment: In vitro transporter inhibition; assay type: in vitro ADME
# Chain of OATP1B3 (Q9NPD5 whole entry): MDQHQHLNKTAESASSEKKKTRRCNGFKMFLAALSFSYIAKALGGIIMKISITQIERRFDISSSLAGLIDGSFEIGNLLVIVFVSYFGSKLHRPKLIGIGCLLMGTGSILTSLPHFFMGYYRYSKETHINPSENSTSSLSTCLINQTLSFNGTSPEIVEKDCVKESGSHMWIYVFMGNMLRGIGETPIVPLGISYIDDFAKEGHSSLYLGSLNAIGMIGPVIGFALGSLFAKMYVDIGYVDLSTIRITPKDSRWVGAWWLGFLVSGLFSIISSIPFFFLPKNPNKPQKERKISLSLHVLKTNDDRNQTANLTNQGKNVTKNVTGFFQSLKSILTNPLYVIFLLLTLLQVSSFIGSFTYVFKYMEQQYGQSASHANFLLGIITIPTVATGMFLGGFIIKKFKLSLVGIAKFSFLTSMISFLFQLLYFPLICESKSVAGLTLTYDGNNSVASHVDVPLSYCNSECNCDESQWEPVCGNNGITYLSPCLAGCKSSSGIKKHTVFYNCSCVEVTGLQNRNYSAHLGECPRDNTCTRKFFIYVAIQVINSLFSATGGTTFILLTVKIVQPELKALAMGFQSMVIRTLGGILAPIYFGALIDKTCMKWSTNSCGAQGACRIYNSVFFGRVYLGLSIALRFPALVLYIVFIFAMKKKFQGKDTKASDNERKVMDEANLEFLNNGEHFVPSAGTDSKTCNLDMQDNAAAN
# [34] = system: OxPhos‐Eµ‐Myc lymphoma; experiment: B‐cell lymphoma in vivo study, OxPhos‐Eµ‐Myc; set-up: species or system C57BL/6 mice; settings: 30 mg/kg p.o. QD, OxPhos‐Eµ‐Myc‐bearing mice
# How it was run: as §2
# [35] = molecular target: A2AR (Homo sapiens, UniProt P29274); experiment: Cerep in vitro safety screen, competition with reference ligand binding; settings: 10 µM
# How it was run: as §3
# [36] = molecular target: MRP2 (Homo sapiens, UniProt Q92887); experiment: In vitro transporter inhibition; assay type: in vitro ADME
# [37] = system: OxPhos‐Eµ‐Myc and glycolytic‐Eµ‐Myc lymphoma cells; experiment: In vitro cell death assay; assay type: cell-based, mouse; settings: 10 µM, 24 h, DAPI positive cells
# How it was run: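 Primary Eμ‐Myc cells were maintained in DMEM with 10% FBS, 2‐mercaptoethanol (50 µM), L‐asparagine (0.37 mM) and HEPES (10 mM, pH 7.4). Cells (2 × 10^5/well) were exposed to test compound or DMSO for 24 h, stained with DAPI (0.5 µg/ml) and analysed by flow cytometry. Cell death = % DAPI‐positive in treated cells ÷ % DAPI‐positive in control. Mean of 4 independent experiments, 5 clones per group.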
# [38] = molecular target: MLK2 (Homo sapiens, UniProt Q02779); experiment: DiscoverX KiNativ in situ kinase selectivity panel on live Jurkat cells; assay type: cell-based; settings: 10 µM
# [39] = system: patients; settings: 18 patients with advanced solid tumors; cited from earlier work
compound,measurement,setting,value
"Cc1cc(-c2nc(-c3ccc(OC(F)(F)F)cc3)no2)nn1Cc1ccnc(N2CCN(C3CC3)CC2)c1 [BAY87‐2243, reference compound]",dose at which an effect on OCR is detected,[1],above 100 nM
same,dose at which proliferation is significantly inhibited,[2]; H460,less than or equal to 1 nM
same,dose at which mitochondrial ATP production is significantly inhibited,[3],less than or equal to 1 nM
same,"emesis in patients, clinical phase 1",[4],induction of emesis in patients
same,dose at which apoptosis is significantly affected (printed: inhibited),[5]; H460,less than or equal to 1 nM
same,what limited dose escalation,[6],limited by toxicity
same,induction of emesis (retches and vomits),[6],induced retches and vomits from half of the first patient Cmax
"COc1ccc(C(O)COc2ccc(-c3csc(-c4ccc(OCC(O)c5ccc(OC)c(OC)c5)cc4)n3)cc2)cc1OC (stereo not shown) [EVT‐701, 1‐(3,4‐dimethoxyphenyl)‐2‐[4‐[2‐[4‐[2‐(3,4‐dimethoxyphenyl)‐2‐hydroxy‐ethoxy]phenyl]‐thiazol‐4‐yl]‐phenoxy]ethanol]",IC50,[7],> 30000 nM
same,overall survival,[8],no effect
same,weight of lymphomas vs Vehicle,[8],similar
same,progression‐free survival,[8]; data not shown,no effect
same,"phosphorylation of 4E‐BP1 (Serine 65), Raptor and ACC downstream of AMPK",[9],increased phosphorylation state
same,P‐gp transport,[10],not affected
same,total ATP,[11],remains unchanged
same,increase of ligand binding to CCK1R,[12],more than 50%
same,induction of apoptosis,[13],no induction of apoptosis
same,decrease of tumor volume at D21,[14],60%
same,IC50,[15],1100 ± 100 nM
same,IC50,[16],300 nM
same,IC50,[17],74 ± 38 nM
same,IC50,[18],4100 ± 2700 nM
same,IC50,"[2]; Homo sapiens, NCI-H460, read-out: apparent IC50 proliferation",68 ± 27 nM
same,"inhibition of kinase activity, any of the 198 kinases of the panel",[19],≤ 30%
same,cell death induction,[20],no significant cell death
same,F (bioavailability),"[21]; AUC of 10 mg/kg oral dose vs AUC of intravenous dose, 10 mg/kg",64%
same,half-life,"[21]; C57BL/6J, mouse, plasma, po, 10 mg/kg",4.1 h
same,dose‐proportionality,"[21]; oral 10, 30 and 75 mg/kg",conserved from 10 to 75 mg/kg
same,rescue of inhibitory effect on respiration,[22],rescued by succinate
same,IC50,[23],81 ± 12 nM
same,increase of ligand binding to CCK2R,[24],more than 50%
same,glucose consumption and lactate release,[25],increased glucose consumption and lactate release
same,IC50,[26],52 ± 18 nM
same,IC50,[27],295 ± 52 nM
same,inhibition of NADH oxidation and phosphorylation of ADP into ATP,[28],80%
same,Kp,[29]; brain,0.25
same,Kp,[29]; heart,4.2
same,Kp,[29]; kidney,4.5
same,Kp,[29]; liver,5.9
same,Kp,[29]; lung,2.3
same,Kp,[29]; pancreas,4.5
same,"4E‐BP1, Raptor and ACC phosphorylation",[30],unaffected
same,IC50,[31],188 ± 50 nM
same,IC50,[32],> 30000 nM
same,IC50,[33],2400 ± 200 nM
same,IC50,"[5]; Homo sapiens, NCI-H460, read-out: IC50 apoptosis induction",96 ± 28 nM
same,lymphomas harvested vs Vehicle,[34],significantly smaller
same,overall survival,[34],significant increase
same,progression‐free survival,[34]; not shown,significant increase
same,decrease of ligand binding to A2AR,[35],more than 50%
same,IC50,[36],> 30000 nM
same,"sensitivity to cell death induction, OxPhos‐Eµ‐Myc vs glycolytic‐Eµ‐Myc cells",[37],more sensitive
same,what limited dose escalation,[6],by solubility
same,induction of emesis (retches and vomits),[6],didn't
same,increase of MLK2 activity,[38],more than 30%
Cc1nc(-c2nc(-c3ccc(OC(F)(F)F)cc3)no2)nn1Cc1cccc(N2CCC(S(C)(=O)=O)CC2)c1 [IACS‐010759],tolerability in phase 1,[39],well‐tolerated
